TDP2 absorb – TDP2 (human) inhibition, absorbance primary screen | O95551 | recombinant TDP2, T5PNP hydrolysis, p-nitrophenol absorbance 415 nm | inhibition, % at 12.8 µM | 0.34% of 370,000 active | AID 720702;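 active means inhibition above the mean of all tested compounds plus 3 SD, set per campaign, cut at about 25% in these data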
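System – recombinant human TDP2 · Amount – 120 nM TDP2 per well · Buffer or medium – Mg2+-containing Tris-HCl buffer, pH 7.5 · Reagent – T5PNP substrate, 5 mM · Dosing – 12.8 µM single point, 1% DMSO · Incubation – 2 h at 37 °C · Measured by – epi absorbance · Read-out basis – percent inhibition · Benchmarks – high control without enzyme, low control DMSO plus TDP2 · Repeats – singlicate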
LEDGF integ inh – blocks HIV-1 LEDGF/p75-dependent DNA integration. AID 743269. TR-FRET IN-LEDGF/p75 DNA integration, Eu/Cy5. 0.64% of 370,000 active. inhibition, % at 3.7 µM;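 active means inhibition above the screen-wide mean plus 3 SD, cut at about 13% in these data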;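 further: signal is the Cy5 over europium emission ratio at 671 and 618 nm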
NSD2 HMT inh – blocks human histone methyltransferase NSD2; AID 743445; 0.54% of 310,000 active; NSD2 peptide methylation, AlphaScreen, 120 min; inhibition, % at 12.5 µM; O96028; in the data active means inhibition above about 50%
MBD2 inh – MBD2-methylated oligo binding inhibition | Q9UBB5 | TR-FRET, MBD2 binding to methylated oligonucleotide | inhibition, % at 4.4 µM | 0.31% of 370,000 active; in the data active means inhibition above about 13%
Target sequence (Q9UBB5 whole entry, looked up): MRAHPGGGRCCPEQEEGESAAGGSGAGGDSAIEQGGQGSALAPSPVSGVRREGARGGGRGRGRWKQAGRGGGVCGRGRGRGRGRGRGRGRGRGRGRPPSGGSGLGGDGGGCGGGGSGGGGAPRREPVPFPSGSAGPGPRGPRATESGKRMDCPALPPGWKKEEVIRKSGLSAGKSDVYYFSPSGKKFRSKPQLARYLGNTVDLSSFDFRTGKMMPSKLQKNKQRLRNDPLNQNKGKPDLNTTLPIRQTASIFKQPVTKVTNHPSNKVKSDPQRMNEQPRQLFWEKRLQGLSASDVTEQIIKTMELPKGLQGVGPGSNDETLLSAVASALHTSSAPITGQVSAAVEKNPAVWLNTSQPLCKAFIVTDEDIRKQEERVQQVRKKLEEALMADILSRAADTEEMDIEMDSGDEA
CASP6 VEID inh – inhibitors of human caspase-6. P55212. purified caspase-6, Z-VEID-R110 cleavage fluorescence. inhibition, % at 12.5 µM. 0.53% of 350,000 active. AID 686996;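 active means mean inhibition across replicates at least about 35%, with every replicate also reaching that limit, limit read from the data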
UHRF1 binding – human UHRF1 methylated DNA binding inhibitors; Q96T88; UHRF1 binding to methylated oligo, TR-FRET; inhibition, % at 4.4 µM; 0.75% of 370,000 active; AID 687016; in the data active means inhibition above about 21%;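 further: UHRF1 SRA domain binding a hemimethylated CpG hairpin DNA probe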
IN multimer up – activates HIV-1 integrase multimerization in LEDGF counter-screen. 17% of 2,000 active. TR-FRET HIV-1 integrase multimerization, biochemical. activation, % at 7.7 µM. shares compounds with LEDGF integ inh. AID 1053131; in the data active means activation above about 8.9%
TR-FRET interf – TR-FRET optical interference, LEDGF/p75 integration counter-screen; 2,000 tested, under 10 active; TR-FRET optical interference counterscreen, HIV-1 IN multimerization; inhibition, % at 7.7 µM; AID 1053135; shares compounds with LEDGF integ inh;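 active means inhibition above the mean over all tested compounds plus 3 SD, which no compound reached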
LEDGF integ conf – confirmation of HIV-1 LEDGF/p75-dependent integration inhibitors | shares compounds with LEDGF integ inh | TR-FRET LEDGF/p75-dependent HIV-1 integration, biochemical | inhibition, % at 3.7 µM | 36% of 2,000 active; in the data active means inhibition above about 14%
A number is an active result; i = inactive; nt = no result given. Shown are actives, neighbours in structure and some others; about 1.9% of the full set was active somewhere.

SMILES	TDP2 absorb	LEDGF integ inh	NSD2 HMT inh	MBD2 inh	CASP6 VEID inh	UHRF1 binding	IN multimer up	TR-FRET interf	LEDGF integ conf
CCOc1cc(C(=O)Nc2cccc3ncccc23)cc(OCC)c1OCC	i	15.5	i	i	i	i	i	i	i
CCOC(=O)C1=C(C)N(C)C(=O)NC1c1cc2c(cc1[N+](=O)[O-])OCO2 (configuration not stated)	i	13.8	i	i	i	i	10.4	i	i
CC1CC(C)CN(C(=O)COC(=O)c2ccc([N+](=O)[O-])o2)C1 (configuration not stated)	i	i	i	i	i	i	nt	nt	nt
CC(C)NC(=O)Nc1cccc2c1O[C@@H](CN(C)S(=O)(=O)c1cn(C)cn1)[C@H](C)CN([C@H](C)CO)C2=O	nt	nt	nt	nt	i	nt	nt	nt	nt
CCCN1[C@H](C(=O)NCCc2cn(C)cn2)[C@@H](CO)[C@@H]2Cn3c(ccc(-c4ccccc4)c3=O)[C@@H]21	nt	nt	nt	nt	i	nt	nt	nt	nt
C[C@@H]1CN([C@@H](C)CO)C(=O)c2cc(NC(=O)Nc3ccccc3)ccc2O[C@@H]1CN(C)CC1CCCCC1	nt	nt	nt	nt	i	nt	nt	nt	nt
O=S(=O)(Nc1c(O)ccc2ccccc12)c1ccccc1	i	i	i	i	i	i	nt	nt	nt
CCNC(=O)[C@H]1[C@H](CO)[C@H]2Cn3c(ccc(-c4cncnc4)c3=O)[C@H]2N1Cc1ccc2c(c1)OCO2	nt	nt	nt	nt	i	nt	nt	nt	nt
Cn1c(N2CCC(C(N)=O)CC2)nc2c1c(=O)n(Cc1ccc(Cl)cc1)c(=O)n2C	i	i	i	i	i	i	nt	nt	nt
O=C(O)c1cc(-c2ccco2)nn1-c1cccc(Cl)c1	i	14.9	i	i	45.6	28.4	i	i	i
COc1cccc(-c2ccc(C#N)c(SCC(=O)NCc3ccco3)n2)c1	i	i	i	i	i	i	nt	nt	nt
CC(C)NC[C@@H](O)c1ccc(O)c(O)c1	i	16	nt	i	i	i	i	i	21
S=c1[nH]nc(-c2cc(-c3ccco3)[nH]n2)n1-c1ccccc1Cl	i	13.6	nt	i	nt	i	i	i	15.1
O=C(NCc1cccc(Cl)c1)c1ccc(-n2cncn2)c2ccoc12	i	i	i	i	i	i	nt	nt	nt
CC(=O)N1CCN(c2ccc(NCc3cccs3)cc2)CC1	i	22	i	i	nt	i	i	i	i
Cc1ccc(C(=O)O)cc1N1C(=O)c2cccc3c([N+](=O)[O-])ccc(c23)C1=O	i	14.4	i	i	41.5	i	i	i	27.0
O=C1c2nc3cc(-c4ccco4)[nH]n3c(=O)c2CN1C1CCCCC1	i	17.9	i	i	i	i	i	i	i
O=C(O)c1nn(-c2cccc(Cl)c2)c(=O)cc1O	i	17.2	i	i	i	i	i	i	i
C[C@@H]1CN([C@H](C)CO)C(=O)c2cccc(NC(=O)Nc3ccc(F)cc3)c2O[C@@H]1CN(C)C(=O)NC1CCCCC1	nt	nt	nt	nt	i	nt	nt	nt	nt
CC(=O)c1c(C)[nH]c(C(=O)OCC(=O)Nc2cccnc2Cl)c1C	i	24	i	i	i	i	i	i	i
CCN(CC)CCOc1ccc(Br)cc1	i	i	i	i	nt	i	nt	nt	nt
O=C(NNC(=O)C1CCCCC1)c1ccc(Br)cc1	i	15	i	i	i	i	i	i	i
Cc1oc(-c2ccc(Cl)cc2)nc1CS(=O)CC(=O)NCCCN1CCOCC1 (configuration not stated)	i	17.6	i	i	i	i	i	i	i
CC1OC(OCC2OC(Oc3c(-c4ccc(O)cc4)oc4cc(O)cc(O)c4c3=O)C(O)C(O)C2O)C(O)C(O)C1O (configuration not stated)	i	16.7	nt	i	54.1	i	30.1	i	47.1
O=S1(=O)CC(N2CCN(CCO)CC2)CN1Cc1ccccc1 (configuration not stated)	i	35.4	nt	i	i	i	i	i	i
SMILES	TDP2 absorb	LEDGF integ inh	NSD2 HMT inh	MBD2 inh	CASP6 VEID inh	UHRF1 binding	IN multimer up	TR-FRET interf	LEDGF integ conf
Cc1oc2cc([N+](=O)[O-])c(O)c([N+](=O)[O-])c2c1C(=O)c1ccc(Cl)cc1	i	i	nt	i	i	i	nt	nt	nt
COc1ccc(NC(=O)N[C@@H](CCSC)C(=O)O)cc1Cl	i	81	i	i	nt	i	i	i	i
Cn1c(N)c(S(=O)(=O)N2CCN(c3ccccc3)CC2)c(=O)n(C)c1=O	i	14.9	i	i	i	i	i	i	i
COC(=O)CCC[C@H](C)[C@@H](NS(=O)(=O)c1ccc(C)cc1)C(C)(C)C	i	40.5	nt	i	i	i	i	i	i
CN1CCN(c2ccc(CNC(=O)C3Cc4c(-c5ccc(Cl)cc5)ccnc4O3)cc2)CC1 (configuration not stated)	i	i	i	i	i	i	nt	nt	nt
CCOc1cccc(=O)c2c(C)n(C)c(C)c12	i	14	i	i	nt	i	i	i	i
CCN(CC)CC(=O)Nc1cccc2c1C(=O)c1ccccc1C2=O	i	i	i	i	nt	i	nt	nt	nt
Cc1cc(NC(=O)CSc2nc(CCC3CCCC3)nc3ccccc23)no1	i	i	i	i	nt	i	nt	nt	nt
O=C(Nc1ccc2c(c1)OCO2)c1ccccc1	i	i	i	i	i	i	nt	nt	nt
Clc1ccc(-c2ccc(C=Nc3ccc(N4CCOCC4)cc3)o2)cc1	i	17.8	i	i	i	i	i	i	i
C[C@@H]1CN([C@@H](C)CO)C(=O)c2cc(NS(C)(=O)=O)ccc2O[C@@H]1CN(C)Cc1ccc(-c2ccccc2)cc1	nt	nt	nt	nt	i	nt	nt	nt	nt
Nc1cc(=O)[nH]c(SCC(=O)NC2CCCCCCC2)n1	i	70.5	i	i	i	i	i	i	14.5
Cc1ccc(Cn2cc(SCC(=O)Nc3nccs3)c3ccccc32)cc1	i	i	nt	i	i	i	nt	nt	nt
Cn1ncc([N+](=O)[O-])c1C(=O)Nc1ccc(-c2nc3ccccc3o2)cc1	i	34.6	i	i	i	i	i	i	i

Assay outcomes from PubChem.
